Test results published in ChEMBL document CHEMBL1146459, “Production of biologically active taxoids by a callus culture of Taxus cuspidata” (2004).

Assays:
[1] = Reversal of multidrug resistance in human 2780AD cells assessed as [3H]vincristine accumulation at 0.1 ug/mL after 2 hrs relative to control; assay type: functional, A2780 ADR
Method in brief: (§1)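 Multidrug-resistant human ovarian cancer 2780AD cells were exposed to taxoids at 0.1, 1 or 10 µg/mL. Radiolabelled vincristine accumulated in the cells was measured as dpm/well, using means of triplicate determinations. Results are expressed as % of vincristine accumulated relative to the control experiment. They were also scored on a seven-level index according to the range of relative accumulation.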

[2] = Reversal of multidrug resistance in human 2780AD cells assessed as [3H]vincristine accumulation at 1 ug/mL after 2 hrs relative to control; assay type: functional, A2780 ADR; method in brief: as §1
[3] = Reversal of multidrug resistance in human 2780AD cells assessed as [3H]vincristine accumulation at 10 ug/mL after 2 hrs relative to control; assay type: functional, A2780 ADR; method in brief: as §1
[4] = Reversal of multidrug resistance in human 2780AD cells assessed as [3H]vincristine accumulation at 0.1 ug/mL after 2 hrs relative to verapamil; assay type: functional, A2780 ADR
[5] = Growth inhibition of human HBC4 cells after 48 hrs by SRB assay; assay type: functional; conditions: HBC4, 48 h
[6] = tested on: MCF7; test: Growth inhibition of human MCF7 cells after 48 hrs by SRB assay; assay type: functional; conditions: MCF7, 48 h
[7] = tested on: U-251; test: Growth inhibition of human U251 cells after 48 hrs by SRB assay; assay type: functional; conditions: U-251, 48 h
[8] = tested on: SF-268; test: Growth inhibition of human SF268 cells after 48 hrs by SRB assay; assay type: functional; conditions: SF-268, 48 h
[9] = tested on: SF-295; test: Growth inhibition of human SF295 cells after 48 hrs by SRB assay; assay type: functional; conditions: SF-295, 48 h
[10] = tested on: SF-539; test: Growth inhibition of human SF539 cells after 48 hrs by SRB assay; assay type: functional; conditions: SF-539, 48 h
[11] = tested on: SNB-75; test: Growth inhibition of human SNB75 cells after 48 hrs by SRB assay; assay type: functional; conditions: SNB-75, 48 h
[12] = tested on: SNB-78; test: Growth inhibition of human SNB78 cells after 48 hrs by SRB assay; assay type: functional; conditions: SNB-78, 48 h
[13] = tested on: HCC 2998; test: Growth inhibition of human HCC2998 cells after 48 hrs by SRB assay; assay type: functional; conditions: HCC 2998, 48 h
[14] = tested on: KM12; test: Growth inhibition of human KM12 cells after 48 hrs by SRB assay; assay type: functional; conditions: KM12, 48 h
[15] = tested on: A549; test: Growth inhibition of human A549 cells after 48 hrs by SRB assay; assay type: functional; conditions: A549, 48 h
[16] = tested on: LOX IMVI; test: Growth inhibition of human LOXIMVI cells after 48 hrs by SRB assay; assay type: functional
[17] = tested on: OVCAR-5; test: Growth inhibition of human OVCAR5 cells after 48 hrs by SRB assay; assay type: functional; conditions: OVCAR-5, 48 h
[18] = tested on: OVCAR-8; test: Growth inhibition of human OVCAR8 cells after 48 hrs by SRB assay; assay type: functional; conditions: OVCAR-8, 48 h
[19] = tested on: SK-OV-3; test: Growth inhibition of human SKOV3 cells after 48 hrs by SRB assay; assay type: functional; conditions: SK-OV-3, 48 h
[20] = tested on: ACHN; test: Growth inhibition of human ACHN cells after 48 hrs by SRB assay; assay type: functional
[21] = tested on: MKN-45; test: Growth inhibition of human MKN45 cells after 48 hrs by SRB assay; assay type: functional; conditions: MKN-45, 48 h
[22] = tested on: MKN-74; test: Growth inhibition of human MKN74 cells after 48 hrs by SRB assay; assay type: functional; conditions: MKN-74, 48 h
[23] = read-out: LC50 (the source's name)
[24] = read-out: pLC50 (the source's name) (converted)

C=C1[C@@H](OC(C)=O)CC[C@]2(C)[C@@H]1C[C@@H]1C[C@H](OC(C)=O)C(C)=C([C@@H](O)[C@@H]2OC(=O)/C=C/c2ccccc2)C1(C)C
9.5 µM: GI50 ([22]; read-out: GI50)
9.55 µM: GI50 ([15]; read-out: pGI50 (converted)) | GI50 ([22]; read-out: pGI50 (converted))
648%: Activity [3]
162%: Activity [1]
26 µM: GI50 ([13]; read-out: GI50)
32.4 µM: GI50 ([17]; read-out: pGI50 (converted))
26.3 µM: GI50 ([13]; read-out: pGI50 (converted))
9.3 µM: GI50 ([6]; read-out: GI50)
10 µM: GI50 ([9]; read-out: GI50)
43 µM: GI50 ([8]; read-out: GI50)
399%: Activity [2]
139%: Activity [4]
> 100 µM: GI50 ([5]; read-out: pGI50 (converted)) | CC50 [6, 23] | CC50 ([6]; read-out: pLC50 (converted)) | GI50 ([10]; read-out: GI50) | GI50 ([10]; read-out: pGI50 (converted)) | CC50 [14, 23] | CC50 ([14]; read-out: pLC50 (converted)) | GI50 ([18]; read-out: GI50) | GI50 ([18]; read-out: pGI50 (converted)) | GI50 ([19]; read-out: GI50) | GI50 ([19]; read-out: pGI50 (converted)) | GI50 ([21]; read-out: pGI50 (converted))
6.4 µM: GI50 ([14]; read-out: GI50)
7.24 µM: GI50 ([11]; read-out: pGI50 (converted))
6.46 µM: GI50 ([14]; read-out: pGI50 (converted))
38 µM: GI50 ([16]; read-out: GI50) | GI50 ([16]; read-out: pGI50 (converted))
3.16 µM: GI50 ([12]; read-out: pGI50 (converted))
9.33 µM: GI50 ([6]; read-out: pGI50 (converted))
89.1 µM: GI50 ([20]; read-out: pGI50 (converted))
10.7 µM: GI50 ([8]; read-out: pGI50 (converted))
10.5 µM: GI50 ([9]; read-out: pGI50 (converted))
67.6 µM: TGI ([11]; read-out: pTGI (converted))
100 µM: CC50 [5, 23] | TGI ([5]; read-out: TGI) | CC50 [5, 24] | TGI ([5]; read-out: pTGI (converted)) | TGI ([6]; read-out: TGI) | TGI ([6]; read-out: pTGI (converted)) | CC50 [7, 23] | TGI ([7]; read-out: TGI) | CC50 [7, 24] | TGI ([7]; read-out: pTGI (converted)) | CC50 [8, 23] | TGI ([8]; read-out: TGI) | CC50 [8, 24] | TGI ([8]; read-out: pTGI (converted)) | TGI ([9]; read-out: TGI) | TGI ([9]; read-out: pTGI (converted)) | CC50 [10, 23] | TGI ([10]; read-out: TGI) | CC50 [10, 24] | TGI ([10]; read-out: pTGI (converted)) | CC50 [11, 23] | CC50 [11, 24] | TGI ([12]; read-out: TGI) | TGI ([12]; read-out: pTGI (converted)) | CC50 [13, 23] | TGI ([13]; read-out: TGI) | CC50 [13, 24] | TGI ([13]; read-out: pTGI (converted)) | TGI ([14]; read-out: TGI) | TGI ([14]; read-out: pTGI (converted)) | CC50 [15, 23] | TGI ([15]; read-out: TGI) | CC50 [15, 24] | TGI ([15]; read-out: pTGI (converted)) | CC50 [16, 23] | TGI ([16]; read-out: TGI) | CC50 [16, 24] | TGI ([16]; read-out: pTGI (converted)) | TGI ([17]; read-out: TGI) | TGI ([17]; read-out: pTGI (converted)) | TGI ([18]; read-out: TGI) | TGI ([18]; read-out: pTGI (converted)) | CC50 [19, 23] | TGI ([19]; read-out: TGI) | CC50 [19, 24] | TGI ([19]; read-out: pTGI (converted)) | CC50 [20, 23] | TGI ([20]; read-out: TGI) | CC50 [20, 24] | TGI ([20]; read-out: pTGI (converted)) | CC50 [21, 23] | TGI ([21]; read-out: TGI) | CC50 [21, 24] | TGI ([21]; read-out: pTGI (converted)) | CC50 [22, 23] | TGI ([22]; read-out: TGI) | CC50 [22, 24] | TGI ([22]; read-out: pTGI (converted))
3.2 µM: GI50 ([12]; read-out: GI50)
70.8 µM: GI50 ([7]; read-out: pGI50 (converted))
32 µM: GI50 ([17]; read-out: GI50)
9.6 µM: GI50 ([15]; read-out: GI50)
7.3 µM: GI50 ([11]; read-out: GI50)
68 µM: TGI ([11]; read-out: TGI)
71 µM: GI50 ([7]; read-out: GI50)
87 µM: GI50 ([20]; read-out: GI50)
